In general, IC50 refers to the concentration needed to halve the response being measured. One may read the EC50 as the concentration at which the effect is half-maximal. Read a high EC50 as lower potency in that assay.

Structures are written as SMILES. Activity calls are given as the source filed them. The rule behind the calls is not given here. Some results are limits rather than exact numbers.

The target in test [1] is T1, Tyrosine-protein kinase receptor UFO (Homo sapiens, UniProt P30530).
T1 sequence (P30530 whole entry): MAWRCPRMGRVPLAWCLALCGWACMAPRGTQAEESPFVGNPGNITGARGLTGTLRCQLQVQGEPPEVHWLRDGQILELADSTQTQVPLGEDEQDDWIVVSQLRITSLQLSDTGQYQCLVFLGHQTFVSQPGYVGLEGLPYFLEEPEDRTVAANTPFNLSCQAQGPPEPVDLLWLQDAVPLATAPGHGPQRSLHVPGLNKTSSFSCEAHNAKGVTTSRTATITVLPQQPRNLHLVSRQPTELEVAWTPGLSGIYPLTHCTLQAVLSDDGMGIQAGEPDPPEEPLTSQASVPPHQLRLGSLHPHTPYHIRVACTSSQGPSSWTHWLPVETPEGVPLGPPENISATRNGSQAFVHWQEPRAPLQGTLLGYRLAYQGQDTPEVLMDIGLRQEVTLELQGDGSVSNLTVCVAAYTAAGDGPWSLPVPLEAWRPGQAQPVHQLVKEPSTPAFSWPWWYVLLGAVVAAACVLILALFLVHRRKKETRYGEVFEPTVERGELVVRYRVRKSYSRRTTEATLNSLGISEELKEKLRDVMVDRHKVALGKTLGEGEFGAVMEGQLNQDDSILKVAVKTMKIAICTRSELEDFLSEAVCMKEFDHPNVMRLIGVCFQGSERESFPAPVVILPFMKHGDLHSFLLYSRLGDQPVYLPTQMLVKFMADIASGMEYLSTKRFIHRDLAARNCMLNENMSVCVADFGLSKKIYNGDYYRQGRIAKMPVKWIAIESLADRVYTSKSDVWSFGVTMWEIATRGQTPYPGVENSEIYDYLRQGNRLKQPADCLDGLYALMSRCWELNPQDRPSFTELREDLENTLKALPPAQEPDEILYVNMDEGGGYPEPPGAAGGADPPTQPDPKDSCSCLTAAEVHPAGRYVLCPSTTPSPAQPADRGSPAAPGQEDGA
Briefly: Inhibition of wild-type human partial length AXL (R497 to Y821 residues) expressed in bacterial expression system using poly [Glu, Try] 4:1 as substrate in presence of [gamma-33P]ATP.

Test [2] addresses Mast/stem cell growth factor receptor Kit (Homo sapiens, UniProt P10721). The experiment in a line: Inhibition of wild-type human partial length KIT (I571 to D952 residues) expressed in bacterial expression system using poly [Glu, Try] 4:1 as substrate in presence of [gamma-33P]ATP. The method, boiled down:
(§1)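 Radiometric assay on recombinant kinase: ³³P incorporation into the kinase substrate was measured and activity was expressed relative to a DMSO control.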

The target in test [3] is T2, Tyrosine-protein kinase Mer (Homo sapiens, UniProt Q12866).
T2 sequence (Q12866 whole entry): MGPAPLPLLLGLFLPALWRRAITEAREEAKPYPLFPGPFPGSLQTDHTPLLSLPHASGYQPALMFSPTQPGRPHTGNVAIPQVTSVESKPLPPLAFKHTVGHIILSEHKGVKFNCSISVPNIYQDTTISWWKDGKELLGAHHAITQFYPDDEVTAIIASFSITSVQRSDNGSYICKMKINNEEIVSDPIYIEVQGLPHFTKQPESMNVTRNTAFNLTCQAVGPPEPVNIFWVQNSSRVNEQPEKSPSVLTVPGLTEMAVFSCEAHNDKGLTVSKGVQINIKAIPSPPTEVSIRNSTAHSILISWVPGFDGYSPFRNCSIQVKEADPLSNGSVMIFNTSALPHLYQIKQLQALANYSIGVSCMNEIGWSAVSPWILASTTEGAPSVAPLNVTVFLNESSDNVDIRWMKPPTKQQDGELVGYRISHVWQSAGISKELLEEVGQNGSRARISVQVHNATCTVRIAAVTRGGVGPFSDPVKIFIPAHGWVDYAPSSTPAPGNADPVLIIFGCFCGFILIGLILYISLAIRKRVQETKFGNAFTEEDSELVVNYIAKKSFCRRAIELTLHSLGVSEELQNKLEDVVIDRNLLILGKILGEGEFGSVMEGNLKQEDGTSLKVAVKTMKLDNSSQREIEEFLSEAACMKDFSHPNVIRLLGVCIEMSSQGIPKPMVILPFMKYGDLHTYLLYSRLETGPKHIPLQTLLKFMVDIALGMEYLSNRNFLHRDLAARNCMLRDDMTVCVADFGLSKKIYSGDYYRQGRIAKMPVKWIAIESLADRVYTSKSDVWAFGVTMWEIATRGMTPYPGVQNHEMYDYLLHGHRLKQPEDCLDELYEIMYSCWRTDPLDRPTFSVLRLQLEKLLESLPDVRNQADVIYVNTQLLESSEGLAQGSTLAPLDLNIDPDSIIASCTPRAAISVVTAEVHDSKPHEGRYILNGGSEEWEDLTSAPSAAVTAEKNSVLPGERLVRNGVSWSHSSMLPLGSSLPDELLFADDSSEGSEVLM
The experiment in a line: Inhibition of wild-type human partial length MER (R557 to L884 residues) expressed in bacterial expression system using poly [Glu, Try] 4:1 as substrate in presence of [gamma-33P]ATP.

Test [4] has as its target Proto-oncogene tyrosine-protein kinase Src (Homo sapiens, UniProt P12931). Briefly: Inhibition of wild-type human partial length SRC (L240 to L536 residues) expressed in bacterial expression system using poly [Glu, Try] 4:1 as substrate in presence of [gamma-33P]ATP.
For test [5], the target named is Vascular endothelial growth factor receptor 2 (Homo sapiens, UniProt P35968). Briefly: Inhibition of wild-type human partial length VEGFR2 (R787 to P1253 residues) expressed in mammalian expression system using poly [Glu, Try] 4:1 as substrate in presence of [gamma-33P]ATP.
For test [6], the species on record is Mus musculus. Briefly: (§2) Antiproliferative activity against mouse AXL-positive Breast cancer cells after 5 days by PrestoBlue assay. The class given is functional. In short, it runs like this:
(§3)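 Cell proliferation: AXL+ cells were exposed to 8-point half-log dilutions (0.03–100 μM). Viability was read with PrestoBlue reagent on day 5.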

In test [7] the target is ALK tyrosine kinase receptor (Homo sapiens, UniProt Q9UM73). The experiment in a line: Inhibition of wild-type human partial length ALK (I1088 to E1409 residues) expressed in mammalian expression system using poly [Glu, Try] 4:1 as substrate in presence of [gamma-33P]ATP. In short, it runs like this:
as §1

The target of test [8] is Receptor-type tyrosine-protein kinase FLT3 (Homo sapiens, UniProt P36888, ITD). Briefly: Inhibition of human partial length FLT3 ITD mutant expressed in bacterial expression system using poly [Glu, Try] 4:1 as substrate in presence of [gamma-33P]ATP. In short, it runs like this: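 Recombinant kinase assays were run radiometrically by an outside contract service. Activity was read as 33P incorporation into each kinase's substrate and expressed relative to a DMSO control.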

The target of test [9] is Platelet-derived growth factor receptor alpha (Homo sapiens, UniProt P16234). Briefly: Inhibition of wild-type human partial length PDGFRA (V575 to D1002 residues) expressed in mammalian expression system using poly [Glu, Try] 4:1 as substrate in presence of [gamma-33P]ATP. The method, boiled down:
as §1

A short description of test [10]: as §2. The class given is functional. The settings on record: 120 h. The method, boiled down: as §3

Mast/stem cell growth factor receptor Kit, sequence (P10721 whole entry, the tested form may be a part): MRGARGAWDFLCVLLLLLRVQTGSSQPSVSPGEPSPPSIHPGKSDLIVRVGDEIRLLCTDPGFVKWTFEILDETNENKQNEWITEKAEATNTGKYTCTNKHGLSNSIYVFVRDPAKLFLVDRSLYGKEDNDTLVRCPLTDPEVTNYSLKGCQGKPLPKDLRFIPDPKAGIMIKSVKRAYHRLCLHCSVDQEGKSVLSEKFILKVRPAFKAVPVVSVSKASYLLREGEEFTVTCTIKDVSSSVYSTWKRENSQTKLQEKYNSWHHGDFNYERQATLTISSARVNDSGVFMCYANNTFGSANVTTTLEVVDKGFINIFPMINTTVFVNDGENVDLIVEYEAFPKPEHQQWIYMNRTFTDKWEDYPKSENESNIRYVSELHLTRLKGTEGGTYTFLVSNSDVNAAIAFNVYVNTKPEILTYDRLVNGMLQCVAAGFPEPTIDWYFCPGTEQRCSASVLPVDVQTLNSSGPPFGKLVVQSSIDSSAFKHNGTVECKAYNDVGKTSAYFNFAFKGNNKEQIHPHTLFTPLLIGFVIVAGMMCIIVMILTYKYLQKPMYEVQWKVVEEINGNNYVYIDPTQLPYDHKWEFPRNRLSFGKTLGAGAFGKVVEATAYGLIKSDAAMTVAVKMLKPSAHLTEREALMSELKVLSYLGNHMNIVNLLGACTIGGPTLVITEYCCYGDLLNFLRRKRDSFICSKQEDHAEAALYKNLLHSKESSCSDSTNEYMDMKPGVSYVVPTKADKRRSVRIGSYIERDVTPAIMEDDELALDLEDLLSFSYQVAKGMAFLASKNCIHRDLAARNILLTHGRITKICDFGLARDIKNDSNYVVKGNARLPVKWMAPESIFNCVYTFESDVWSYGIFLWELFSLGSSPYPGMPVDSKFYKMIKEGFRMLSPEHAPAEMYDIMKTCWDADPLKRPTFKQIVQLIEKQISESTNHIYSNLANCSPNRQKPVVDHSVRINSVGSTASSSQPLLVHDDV
Vascular endothelial growth factor receptor 2, sequence (P35968 whole entry, the tested form may be a part): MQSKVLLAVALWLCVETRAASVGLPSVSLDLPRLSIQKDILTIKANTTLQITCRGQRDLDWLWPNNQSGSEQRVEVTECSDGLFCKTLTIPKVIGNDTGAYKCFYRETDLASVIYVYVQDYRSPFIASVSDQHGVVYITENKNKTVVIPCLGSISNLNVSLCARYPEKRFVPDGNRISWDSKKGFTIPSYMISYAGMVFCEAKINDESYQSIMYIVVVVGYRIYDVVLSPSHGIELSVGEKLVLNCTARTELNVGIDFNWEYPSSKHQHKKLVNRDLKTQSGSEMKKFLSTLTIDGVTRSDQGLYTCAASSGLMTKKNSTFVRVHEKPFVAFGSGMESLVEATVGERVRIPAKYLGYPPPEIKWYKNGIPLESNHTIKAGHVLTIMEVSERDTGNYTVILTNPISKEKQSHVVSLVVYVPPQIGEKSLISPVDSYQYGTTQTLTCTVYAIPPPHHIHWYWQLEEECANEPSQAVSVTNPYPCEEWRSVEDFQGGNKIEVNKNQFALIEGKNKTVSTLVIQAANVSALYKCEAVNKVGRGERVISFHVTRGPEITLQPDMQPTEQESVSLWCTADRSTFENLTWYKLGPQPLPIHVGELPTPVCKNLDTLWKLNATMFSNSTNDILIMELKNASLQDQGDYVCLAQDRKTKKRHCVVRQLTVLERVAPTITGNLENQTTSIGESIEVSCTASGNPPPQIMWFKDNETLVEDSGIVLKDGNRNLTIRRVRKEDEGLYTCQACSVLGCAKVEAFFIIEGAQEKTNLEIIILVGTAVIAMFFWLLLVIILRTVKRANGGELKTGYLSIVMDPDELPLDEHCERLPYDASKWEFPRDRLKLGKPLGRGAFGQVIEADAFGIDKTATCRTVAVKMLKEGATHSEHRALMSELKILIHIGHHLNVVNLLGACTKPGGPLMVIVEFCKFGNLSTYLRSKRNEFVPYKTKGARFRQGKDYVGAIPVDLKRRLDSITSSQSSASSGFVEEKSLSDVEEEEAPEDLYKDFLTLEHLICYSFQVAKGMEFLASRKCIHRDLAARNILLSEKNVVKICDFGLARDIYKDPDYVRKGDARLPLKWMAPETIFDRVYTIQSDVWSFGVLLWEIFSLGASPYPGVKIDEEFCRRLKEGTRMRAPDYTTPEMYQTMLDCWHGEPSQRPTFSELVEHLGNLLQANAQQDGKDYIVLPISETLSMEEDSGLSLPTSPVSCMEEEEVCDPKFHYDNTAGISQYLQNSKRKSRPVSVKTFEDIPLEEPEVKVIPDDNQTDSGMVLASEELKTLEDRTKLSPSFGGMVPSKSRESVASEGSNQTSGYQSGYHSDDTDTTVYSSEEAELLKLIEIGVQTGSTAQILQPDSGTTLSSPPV
Proto-oncogene tyrosine-protein kinase Src, sequence (P12931 2-536 limits assumed): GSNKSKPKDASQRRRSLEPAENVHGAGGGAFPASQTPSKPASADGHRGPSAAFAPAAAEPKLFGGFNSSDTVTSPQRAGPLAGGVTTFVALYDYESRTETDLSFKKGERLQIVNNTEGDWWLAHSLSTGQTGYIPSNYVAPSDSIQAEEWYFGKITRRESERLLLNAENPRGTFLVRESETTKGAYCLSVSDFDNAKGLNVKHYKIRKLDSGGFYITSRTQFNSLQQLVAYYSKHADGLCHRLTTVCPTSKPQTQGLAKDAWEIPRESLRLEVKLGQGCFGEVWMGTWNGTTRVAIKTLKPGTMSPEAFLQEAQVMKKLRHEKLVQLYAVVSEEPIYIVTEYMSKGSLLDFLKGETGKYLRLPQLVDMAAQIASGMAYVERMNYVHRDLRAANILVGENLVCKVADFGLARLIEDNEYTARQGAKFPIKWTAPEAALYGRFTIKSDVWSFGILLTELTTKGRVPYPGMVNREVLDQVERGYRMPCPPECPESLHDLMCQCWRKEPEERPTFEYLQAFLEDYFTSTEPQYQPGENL
Platelet-derived growth factor receptor alpha, sequence (P16234 whole entry, the tested form may be a part): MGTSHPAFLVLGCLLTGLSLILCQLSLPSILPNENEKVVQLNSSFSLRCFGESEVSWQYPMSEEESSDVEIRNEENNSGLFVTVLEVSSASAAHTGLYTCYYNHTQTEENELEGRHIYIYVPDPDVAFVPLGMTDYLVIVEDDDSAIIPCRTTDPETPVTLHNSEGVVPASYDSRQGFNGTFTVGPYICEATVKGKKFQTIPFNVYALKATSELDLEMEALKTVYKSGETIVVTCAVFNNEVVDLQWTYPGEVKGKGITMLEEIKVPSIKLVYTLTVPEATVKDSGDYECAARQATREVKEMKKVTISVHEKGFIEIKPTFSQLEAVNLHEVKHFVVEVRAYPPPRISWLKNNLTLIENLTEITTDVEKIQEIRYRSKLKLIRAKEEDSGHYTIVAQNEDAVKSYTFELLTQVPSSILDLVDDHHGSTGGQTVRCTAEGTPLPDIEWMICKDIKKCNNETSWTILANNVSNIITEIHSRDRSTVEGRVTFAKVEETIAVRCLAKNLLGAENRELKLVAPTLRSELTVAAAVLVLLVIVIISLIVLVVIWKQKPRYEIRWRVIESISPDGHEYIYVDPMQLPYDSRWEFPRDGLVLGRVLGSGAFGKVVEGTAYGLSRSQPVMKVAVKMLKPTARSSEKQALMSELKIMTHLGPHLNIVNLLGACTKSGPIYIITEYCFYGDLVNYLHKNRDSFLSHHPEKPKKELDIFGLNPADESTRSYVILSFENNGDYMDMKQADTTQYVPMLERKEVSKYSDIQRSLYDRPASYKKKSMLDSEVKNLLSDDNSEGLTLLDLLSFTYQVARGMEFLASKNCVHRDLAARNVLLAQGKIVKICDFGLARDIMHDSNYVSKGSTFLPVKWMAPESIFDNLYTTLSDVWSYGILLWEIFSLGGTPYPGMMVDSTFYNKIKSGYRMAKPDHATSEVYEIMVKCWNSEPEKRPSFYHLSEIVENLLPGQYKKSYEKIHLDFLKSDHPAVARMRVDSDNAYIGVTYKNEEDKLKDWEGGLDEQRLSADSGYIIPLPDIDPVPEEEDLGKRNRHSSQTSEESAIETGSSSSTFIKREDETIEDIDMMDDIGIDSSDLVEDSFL
Receptor-type tyrosine-protein kinase FLT3, sequence (P36888 whole entry, looked up, change not shown): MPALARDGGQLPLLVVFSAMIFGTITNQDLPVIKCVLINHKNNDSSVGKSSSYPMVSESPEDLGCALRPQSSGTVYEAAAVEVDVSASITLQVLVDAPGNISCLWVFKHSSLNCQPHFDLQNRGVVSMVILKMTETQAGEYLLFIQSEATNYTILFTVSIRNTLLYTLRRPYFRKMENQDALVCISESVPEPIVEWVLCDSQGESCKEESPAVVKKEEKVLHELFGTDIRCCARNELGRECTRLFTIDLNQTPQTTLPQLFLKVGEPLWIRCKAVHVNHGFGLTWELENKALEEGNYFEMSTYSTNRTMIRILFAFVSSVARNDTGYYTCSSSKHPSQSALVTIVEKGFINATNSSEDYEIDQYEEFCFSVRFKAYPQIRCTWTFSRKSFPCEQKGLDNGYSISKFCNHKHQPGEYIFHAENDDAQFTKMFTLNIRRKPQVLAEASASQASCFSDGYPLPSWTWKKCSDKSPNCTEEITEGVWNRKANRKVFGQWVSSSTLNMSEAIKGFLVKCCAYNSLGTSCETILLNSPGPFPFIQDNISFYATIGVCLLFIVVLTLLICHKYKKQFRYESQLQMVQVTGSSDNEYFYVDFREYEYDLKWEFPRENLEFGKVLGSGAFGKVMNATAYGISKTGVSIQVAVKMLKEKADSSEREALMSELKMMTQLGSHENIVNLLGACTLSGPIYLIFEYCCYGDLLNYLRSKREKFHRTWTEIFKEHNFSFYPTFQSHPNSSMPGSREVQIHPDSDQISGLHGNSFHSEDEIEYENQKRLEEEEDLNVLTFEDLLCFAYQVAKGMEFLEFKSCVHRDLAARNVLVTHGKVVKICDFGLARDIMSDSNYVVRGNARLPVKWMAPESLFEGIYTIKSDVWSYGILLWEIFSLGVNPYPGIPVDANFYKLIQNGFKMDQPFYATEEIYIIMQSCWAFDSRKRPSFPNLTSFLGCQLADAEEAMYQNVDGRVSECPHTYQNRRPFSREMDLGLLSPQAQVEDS

As to `CCN1CCN(c2ccc(-c3nn(CC4CCCC4)c4nc(NC)ncc34)cn2)CC1`, the half-maximal inhibitory concentration (IC50) in test [1] was found to be 260 nM; in test [2], 1800 nM; in [3], 2500 nM; in [4] it was 3600 nM; in test [5], 1900 nM.
Consider `CCN1CCN(c2ccc(-c3nn(Cc4cn(Cc5ccccc5)nn4)c4nc(NC)ncc34)cn2)CC1`, for which the outcome in test [6] was inactive. Also, the half-inhibitory concentration (IC50) is above 10000 nM in test [1]; above 10000 nM in test [2]; above 10000 nM in test [3]; above 10000 nM in [4]; 7700 nM in test [5].
`CNc1ncc2c(-c3ccc(N4CCN(C)CC4)nc3)nn(Cc3cn(Cc4ccccc4)nn3)c2n1`: in test [6], the outcome was inactive. In addition, the IC50 in [1] was 380 nM; in test [2], above 10000 nM; in [3], 2000 nM; in test [4] it was 8300 nM; in test [5] it was 7600 nM.
Consider `Nc1nc(Nc2ccc3c(c2)CC[C@@H](N2CCCC2)CC3)nn1-c1cc2c(nn1)-c1ccccc1CCC2` [BEMCENTINIB], for which the IC50 in [2] is 1000 nM; in test [7], 530 nM; in test [8], 6 nM; in [9], 20 nM.
On to `CNc1ncc2c(-c3ccc(N4CCN(C)CC4)nc3)nn(CC3CCCC3)c2n1`, for which the IC50 in test [1] was 70 nM; in test [2], 360 nM; in [3] it was 480 nM; in test [4], 800 nM; in test [5] it was 400 nM; in test [7], 190 nM. Further, the half-inhibitory concentration (IC50) was determined as 30 nM in test [8] and 990 nM in test [9].
Take `CNc1ncc2c(-c3ccc(OC)cc3)nn(CC3OCCO3)c2n1`: the EC50 in test [10] is at most 10000 nM. Also, the IC50 in test [1] was 1300 nM; in [2], above 10000 nM; in [3] it was 8700 nM; in test [4], 7200 nM; in test [5] it was 7500 nM.
As to `CNc1ncc2c(-c3ccc(N4CCN(C(=O)C(C)(C)C)CC4)nc3)nn(CC3CCCC3)c2n1`, the concentration for half-maximal inhibition (IC50) in test [1] is 7200 nM; in test [2], above 10000 nM; in [3], above 10000 nM; in test [4], above 10000 nM; in test [5], above 10000 nM.
Turning to `CNc1ncc2c(-c3ccc(N4CCNCC4)cc3)nn(Cc3cn(Cc4ccccc4)nn3)c2n1`, in [6], the outcome was inactive. In addition, the 50% inhibitory concentration (IC50) in [1], in test [2], in test [3], in test [4] and in [5] was above 10000 nM throughout.
Turning to `CNc1ncc2c(-c3ccc(N4CCN(C(=O)C(C)(C)C)CC4)nc3)nn(Cc3cn(Cc4ccccc4)nn3)c2n1`, the outcome in test [6] was inactive. For the same molecule, the IC50 is 760 nM in test [1]; above 10000 nM in [2]; 5400 nM in [3]; above 10000 nM in test [4]; above 10000 nM in test [5].
Molecule `CNc1ncc2c(-c3ccc(N4CCNCC4)nc3)nn(CC3OCCO3)c2n1` yielded an EC50 in test [10] of at most 10000 nM. Moreover, the concentration for half-maximal inhibition (IC50) in test [1] is 530 nM; in [2], 7500 nM; in test [3] it was 6200 nM; in [4], 890 nM; in [5], 4500 nM.
Consider `CNc1ncc2c(-c3ccc(N4CCNCC4)nc3)nn(CC3CCCC3)c2n1`, for which, in [10], the EC50 turned out to be 830 nM. The IC50 in test [1] is 120 nM; in test [2], 1100 nM; in test [3], 640 nM; in test [4], 1100 nM; in [5], 690 nM.
As for `CNc1ncc2c(-c3ccc(N4CCNCC4)nc3)nn(Cc3cn(-c4ccsc4C(=O)OC)nn3)c2n1`, the result in test [6] was Active. Further, the IC50 was 780 nM in test [1]; above 10000 nM in test [2]; 8900 nM in test [3]; above 10000 nM in [4]; above 10000 nM in test [5].

These data come from ChEMBL document CHEMBL4184298, “Development of Potent Inhibitors of Receptor Tyrosine Kinases by Ligand-Based Drug Design and Target-Biased Phenotypic Screening” (J Med Chem, 2018).
